# Tests used:
# [1] = Relative cytotoxicity is expressed as the ratio of the IC50 values of the corresponding sulfide to sulfoxide or to sulfone; assay type: functional, Cricetulus griseus
# How it was run: (§1)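 V-79 cells (about 7 × 10³ per 100 μL) preincubated 24 h, then exposed to drug for 3 h under oxic conditions. Washed 5× with HBSS and grown 48 h more. Fixed with TCA and stained with SRB. Bound dye dissolved in 10 mM Tris, spotted on TLC and read by video densitometry. IC50 is the mean of triplicates in one experiment. Ratio is IC50 of sulfide over sulfoxide or sulfone.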
# [2] = Concentration of drug required to reduce V-79 cell survival to 50% of controls in a SRB assay; assay type: functional, cell-based; settings: Cricetulus griseus, V79; how it was run: as §1
# Rattus norvegicus [3] = species on record: Rattus norvegicus; assay: Bioreduction experiment was conducted by incubation of the sulfoxides with rat liver S-9 fractions in anaerobic conditions (N2); assay type: functional
# How it was run: (§2)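 Rat liver S-9 fraction incubated with sulfoxide at 37 °C for 30 min with shaking. Aerobic vials were left open to air. Anaerobic vials were purged with N2 for 10 min before the compound was injected. Cofactor was NADPH, benzaldehyde, 2-hydroxypyrimidine or acetaldehyde, or none. Controls were boiled S-9 and S-9 without cofactors. For menadione, S-9 was preincubated aerobically with 1 equiv for 30 min, then benzaldehyde was added. Sulfide or sulfone was measured by HPLC or TLC densitometry.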
# [4] = Concentration required to reduce cell survival to 10% of controls using V-79 cells in the clonogenic assay, in aerobic conditions; assay type: functional; settings: Cricetulus griseus, V79
# How it was run: (§3)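 V-79 cells (500 000 per bottle) grown 20 h in MEM with 10% FBS. Hypoxic set gassed 2 h at 37 °C with humidified 95% N2/5% CO2. Drug in ethanol/water or DMF injected through septa. Exposure 3 h under air or hypoxia. Cells trypsinised, counted by trypan blue, 500 plated in triplicate for 6–8 days. Colonies stained with crystal violet, survival relative to solvent control.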
# [5] = Concentration required to reduce cell survival to 10% of controls using V-79 cells in the clonogenic assay, in anaerobic conditions (hypoxic conditions); assay type: functional; settings: Cricetulus griseus, V79; how it was run: as §3
# Rattus norvegicus [6] = species on record: Rattus norvegicus; assay: Bioreduction experiment was conducted by incubation of the sulfoxides with rat liver S-9 fractions in anaerobic conditions (N2, benzaldehyde); assay type: functional; design: concentration or dose not given beside the values; how it was run: as §2
# Rattus norvegicus [7] = species on record: Rattus norvegicus; assay: Bioreduction experiment was conducted by incubation of the sulfoxides with rat liver S-9 fractions in anaerobic conditions (N2, without cofactors); assay type: functional; design: concentration or dose not given beside the values; how it was run: as §2
# Rattus norvegicus [8] = species on record: Rattus norvegicus; assay: Bioreduction experiment was conducted by incubation of the sulfoxides with rat liver S-9 fractions in anaerobic conditions (N2 2-hydroxypyrimidine); assay type: functional; how it was run: as §2
# Rattus norvegicus [9] = species on record: Rattus norvegicus; assay: Reduction potential (SCE) determined by differential pulse polarography of the sulfoxides […]; assay type: functional
# [10] = Hypoxic selectivity expressed as the ratio of IC50 values in air and nitrogen; assay type: functional
# [11] = Hypoxia-selective cytotoxicity required to reduce cell survival to 10% of controls using V-79 cells in the clonogenic assay, with N2; assay type: functional; settings: Cricetulus griseus, V79; how it was run: as §3
# [12] = Hypoxia-selective cytotoxicity required to reduce cell survival to 10% of controls using V-79 cells in the clonogenic assay, with air; assay type: functional; settings: Cricetulus griseus, V79; how it was run: as §3
# Rattus norvegicus [13] = species on record: Rattus norvegicus; assay: Bioreduction experiment was conducted by incubation of the sulfoxides with rat liver S-9 fractions in aerobic conditions (N2, menadione); assay type: functional; how it was run: as §2
# Rattus norvegicus [14] = species on record: Rattus norvegicus; assay: Bioreduction experiment was conducted by incubation of the sulfoxides with rat liver S-9 fractions under aerobic(air) in the presence of benzaldehyde; assay type: functional
# How it was run: (§4)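 Rat liver S-9 incubated with sulfoxide for 30 min at 37 °C, in open vials (air) or in vials purged with N2 for 10 min before dosing. Cofactor was NADPH, NADH, benzaldehyde, 2-hydroxypyrimidine or acetaldehyde. Controls were boiled S-9 or no cofactor. Menadione arm: 30 min aerobic preincubation with 1 equiv, then benzaldehyde. Stopped with CH2Cl2. Sulfide quantified by TLC densitometry as % of sulfoxide. Three experiments, same S-9 batch.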
# Rattus norvegicus [15] = species on record: Rattus norvegicus; assay: Bioreduction experiment was conducted by incubation of the sulfoxides with rat liver S-9 fractions in aerobic conditions (air, benzaldehyde); assay type: functional; how it was run: as §2
# Rattus norvegicus [16] = species on record: Rattus norvegicus; assay: Bioreduction experiment was conducted by incubation of the sulfoxides with rat liver S-9 fractions under aerobic(air) without cofactors; assay type: functional; how it was run: as §4
# Rattus norvegicus [17] = species on record: Rattus norvegicus; assay: Bioreduction experiment was conducted by incubation of the sulfoxides with rat liver S-9 fractions in aerobic conditions (air, NADPH); assay type: functional; how it was run: as §2
# Rattus norvegicus [18] = species on record: Rattus norvegicus; assay: Bioreduction experiment was conducted by incubation of the sulfoxides with rat liver S-9 fractions under anaerobic (N2) in the presence of NADPH; assay type: functional; how it was run: as §4
# Rattus norvegicus [19] = species on record: Rattus norvegicus; assay: Bioreduction experiment was conducted by incubation of the sulfoxides with rat liver S-9 fractions in aerobic conditions (air, without cofactors); assay type: functional; how it was run: as §2
# Rattus norvegicus [20] = species on record: Rattus norvegicus; assay: Bioreduction experiment was conducted by incubation of the sulfoxides with rat liver S-9 fractions under anaerobic (N2) in the presence of 2-hydroxypyrimidine; assay type: functional; how it was run: as §4
# Rattus norvegicus [21] = species on record: Rattus norvegicus; assay: Bioreduction experiment was conducted by incubation of the sulfoxides with rat liver S-9 fractions under anaerobic (N2) in the presence of menadione; assay type: functional; how it was run: as §4
# Rattus norvegicus [22] = species on record: Rattus norvegicus; assay: Bioreduction experiment was conducted by incubation of the sulfoxides with rat liver S-9 fractions under anaerobic (N2) in the presence of NADH; assay type: functional; how it was run: as §4
# Rattus norvegicus [23] = species on record: Rattus norvegicus; assay: Bioreduction experiment was conducted by incubation of the sulfoxides with rat liver S-9 fractions in aerobic conditions (air, control); assay type: functional; how it was run: as §2
# Rattus norvegicus [24] = species on record: Rattus norvegicus; assay: Bioreduction experiment was conducted by incubation of the sulfoxides with rat liver S-9 fractions under anaerobic (N2) with conditions boiled S-9 fractions; assay type: functional; how it was run: as §4
# Rattus norvegicus [25] = species on record: Rattus norvegicus; assay: Bioreduction experiment was conducted by incubation of the sulfoxides with rat liver S-9 fractions under anaerobic (N2) without cofactors; assay type: functional; how it was run: as §4
# Rattus norvegicus [26] = species on record: Rattus norvegicus; assay: Bioreduction experiment was conducted by incubation of the sulfoxides with rat liver S-9 fractions in aerobic conditions (N2, acetaldehyde); assay type: functional; how it was run: as §2
# Rattus norvegicus [27] = species on record: Rattus norvegicus; assay: Bioreduction experiment was conducted by incubation of the sulfoxides with rat liver S-9 fractions in aerobic conditions (N2, NADPH); assay type: functional; how it was run: as §2
# Rattus norvegicus [28] = species on record: Rattus norvegicus; assay: Bioreduction experiment was conducted by incubation of the sulfoxides with rat liver S-9 fractions in anaerobic conditions N2); assay type: functional; how it was run: as §2
# Rattus norvegicus [29] = species on record: Rattus norvegicus; assay: Bioreduction experiment was conducted by incubation of the sulfoxides with rat liver S-9 fractions in aerobic conditions (N2, 2-hydroxypyrimidine); assay type: functional; how it was run: as §2
# Rattus norvegicus [30] = species on record: Rattus norvegicus; assay: Bioreduction experiment was conducted by incubation of the sulfoxides with rat liver S-9 fractions under aerobic(air) in the presence of were NADH; assay type: functional; how it was run: as §4
# Rattus norvegicus [31] = species on record: Rattus norvegicus; assay: Bioreduction experiment was conducted by incubation of the sulfoxides with rat liver S-9 fractions under aerobic(air) in the presence of NADPH; assay type: functional; how it was run: as §4
# Rattus norvegicus [32] = species on record: Rattus norvegicus; assay: Bioreduction experiment was conducted by incubation of the sulfoxides with rat liver S-9 fractions under aerobic(air) with conditions boiled S-9 fractions; assay type: functional; how it was run: as §4
# Rattus norvegicus [33] = species on record: Rattus norvegicus; assay: Bioreduction experiment was conducted by incubation of the sulfoxides with rat liver S-9 fractions under anaerobic (N2) in the presence of acetaldehyde; assay type: functional; how it was run: as §4
smiles,measurement,setting,value
Nc1ccc(S(=O)(=O)c2ccc(N(CCCl)CCCl)cc2)cc1,Cytotoxicity,[1],0.09
same,IC50,[2],26.9 µM
[O-][s+]1c2ccc(N(CCCl)CCCl)cc2c2cc(N(CCCl)CCCl)ccc21,Bioreduction,Rattus norvegicus [3],0%
same,IC90,[4],4670 µM
same,IC90,[5],1520 µM
same,Bioreduction,Rattus norvegicus [6],0.6%
same,Bioreduction,Rattus norvegicus [7],0.6%
same,Bioreduction,Rattus norvegicus [8],0.33%
same,E,Rattus norvegicus [9],1.96 -V
same,Selectivity,[10],3
O=[N+]([O-])c1ccc([S+]([O-])c2ccc(N(CCCl)CCCl)cc2)cc1 (stereo not drawn),IC90,[11],182 µM
same,IC90,[12],3680 µM
same,Cytotoxicity,[1],0.1
same,IC50,[2],21.9 µM
same,Selectivity,[10],20
Cl.ClCCN(CCCl)c1ccc(Sc2ccc(Nc3c4ccccc4nc4ccccc34)cc2)cc1,Cytotoxicity,[1],1
same,IC50,[2],1.93 µM
O=[N+]([O-])c1ccc(Sc2ccc(N(CCCl)CCCl)cc2)cc1,Cytotoxicity,[1],1
same,IC50,[2],2.25 µM
Nc1ccc([S+]([O-])c2ccc(N(CCCl)CCCl)cc2)cc1 (stereo not drawn),Bioreduction,Rattus norvegicus [13],0%
same,Bioreduction,Rattus norvegicus [14],1.05%
same,Bioreduction,Rattus norvegicus [15],0%
same,Bioreduction,Rattus norvegicus [16],1.14%
same,Bioreduction,Rattus norvegicus [17],0 nmol/mg
same,Bioreduction,Rattus norvegicus [18],42.1%
same,Bioreduction,Rattus norvegicus [19],0%
same,Bioreduction,Rattus norvegicus [6],5%
same,Bioreduction,Rattus norvegicus [7],0%
same,Bioreduction,Rattus norvegicus [20],8.5%
same,Bioreduction,Rattus norvegicus [21],1.6%
same,IC90,[11],185 µM
same,Bioreduction,Rattus norvegicus [22],9%
same,IC90,[12],2800 µM
same,Bioreduction,Rattus norvegicus [23],0%
same,Bioreduction,Rattus norvegicus [24],0%
same,Bioreduction,Rattus norvegicus [25],1.75%
same,Bioreduction,Rattus norvegicus [26],4.42%
same,Bioreduction,Rattus norvegicus [27],0.37%
same,Bioreduction,Rattus norvegicus [28],0%
same,Bioreduction,Rattus norvegicus [29],4.5%
same,Bioreduction,Rattus norvegicus [30],9.75%
same,Bioreduction,Rattus norvegicus [31],16%
same,Bioreduction,Rattus norvegicus [32],0%
same,Cytotoxicity,[1],0.08
same,E,Rattus norvegicus [9],2.55 -V
same,Bioreduction,Rattus norvegicus [33],12.92%
same,IC50,[2],30 µM
same,Selectivity,[10],15
[O-][S+](c1ccccc1)c1ccc(N(CCCl)CCCl)cc1 (stereo not drawn),IC90,[4],2010 µM
same,IC90,[5],189 µM
same,Selectivity,[10],11
O=[N+]([O-])c1ccc(S(=O)(=O)c2ccc(N(CCCl)CCCl)cc2)cc1,Cytotoxicity,[1],0.08
same,IC50,[2],26.7 µM

# From ChEMBL document CHEMBL1133503 (J Med Chem, 2000)
